Screening data (PubChem)
Rows were chosen to be rich in hits. Some 2.1% of all compounds tested hit in one or more screens of this group.
STK33 inh: human STK33 kinase inhibition; Q9BYT3; purified STK33, MBP phosphorylation, ADP-Glo luminescence; inhibition, % at 10 µM; 320,000 compounds, 0.073% hits;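 active means inhibition at or above 25%, using the most active replicate where run in duplicate; inactive means inhibition below 25%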
MEKK2mut PB1 HTS: signal of MEK5 binding to mutant human MEKK2 PB1 domain | percent response, % at 10 µM | bead flow cytometry, Alexa488-MEK5 binding to MEKK2 mutant | 290,000 compounds, 0.35% hits; in the data active means percent response above about 24%, passing the limit was not always enough
GSK3A inh: inhibitors of human GSK-3 alpha kinase; ADP-Glo luminescence, 60 min; P49840; 320,000 compounds, 0.1% hits; inhibition, % at 10 µM;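 active means more than half of replicates show inhibition above 20%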;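 further: GST-tagged GSK-3 alpha with peptide substrate and 25 µM ATP; 0% = DMSO neutral wells and 100% = GW8510 positive control wells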
MEKK3 PB1 HTS: raises or lowers MEK5 binding to the human MEKK3 PB1 domain. bead-based flow cytometry, Alexa488-MEK5 binding to MEKK3; actives lie on both sides; 0 = blocked by unlabeled MEK5, 100 = vehicle. binding response (% of control), % at 10 µM. 290,000 compounds, 1.4% hits. AID 1529;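 active means binding response more than 3 SD above or below the average of its plate-row segment, actives on both sides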;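 further: Alexa488 bead fluorescence after subtracting the streptavidin-only scavenger bead signal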
Target sequence (Q99759 whole entry, looked up, the tested form may be a part): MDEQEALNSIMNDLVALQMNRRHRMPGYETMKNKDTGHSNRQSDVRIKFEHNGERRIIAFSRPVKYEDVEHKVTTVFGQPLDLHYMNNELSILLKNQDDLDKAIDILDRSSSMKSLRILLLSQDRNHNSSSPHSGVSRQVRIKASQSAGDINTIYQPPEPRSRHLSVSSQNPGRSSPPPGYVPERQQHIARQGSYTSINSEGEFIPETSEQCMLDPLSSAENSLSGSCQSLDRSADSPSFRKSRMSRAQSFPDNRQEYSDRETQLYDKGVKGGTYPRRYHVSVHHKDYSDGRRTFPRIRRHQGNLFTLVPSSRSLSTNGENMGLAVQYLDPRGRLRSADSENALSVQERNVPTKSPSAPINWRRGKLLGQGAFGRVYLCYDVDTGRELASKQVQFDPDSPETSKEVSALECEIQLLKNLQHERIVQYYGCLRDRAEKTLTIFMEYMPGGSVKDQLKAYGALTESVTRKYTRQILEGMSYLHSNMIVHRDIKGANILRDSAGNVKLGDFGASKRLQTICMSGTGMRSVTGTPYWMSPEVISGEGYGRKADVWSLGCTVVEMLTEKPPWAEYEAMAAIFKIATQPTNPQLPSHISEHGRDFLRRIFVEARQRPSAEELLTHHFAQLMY
GSK3beta inhib: human GSK3beta kinase inhibition; P49841; GST-GSK3beta kinase, ADP-Glo luminescence, 60 min; hits give low values; activity score (negative = inhibition), % at 10 µM; 300,000 compounds, 0.038% hits; AID 2097;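 active means more than half of replicate wells score below -50%, meaning over 50% inhibition versus plate controls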;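 further: 0% = median DMSO wells and -100% = median GW8510 positive control wells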
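test system = GST-tagged human GSK3beta kinase, cell-free | reagent = 25 µM ATP with peptide substrate | dosing = one dose of 10 µM per compound | schedule = 60 min reaction, RT | detection = luminescent ADP-Glo measurement of ADP formed | control set = DMSO neutral wells and GW8510 at 20 µM as positive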
MEKK2wt PB1 HTS: raises or lowers MEK5 binding to wildtype human MEKK2 PB1 domain; Q9Y2U5; binding response (% of control), % at 10 µM; bead flow cytometry, Alexa488-MEK5 binding to MEKK2 WT; actives lie on both sides; AID 1531; 290,000 compounds, 1.1% hits; in the data active means binding response below about 67% or above about 130%
MEKK2wt confirm: raises or lowers MEK5 binding to wildtype human MEKK2, retest | shares compounds with MEKK3 PB1 HTS | bead flow cytometry, Alexa488-MEK5 binding to MEKK2 WT; actives lie on both sides | binding response (% of control), % at 10 µM | 5,900 compounds, 2.4% hits | AID 1892; in the data active means binding response below about 16% or above about 210%; inactive means in between
MEKK2mut-MEK5: signal of MEK5 binding to mutant human MEKK2, retest | shares compounds with MEKK3 PB1 HTS | bead flow cytometry, Alexa488-MEK5 binding to MEKK2 mutant | percent response, % at 10 µM | 5,900 compounds, 2% hits | AID 1893; in the data active means percent response mostly above about 71%, no sharp cut-off; inactive means mostly below about 38%;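 further: higher means compound restores mutant binding toward wildtype level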
MEKK3 confirm: confirmation of inhibitors of MEK5 binding to human MEKK3. shares compounds with MEKK3 PB1 HTS. bead flow cytometry, Alexa488-MEK5 binding to MEKK3; hits give low values. binding response (% of control), % at 10 µM. 5,900 compounds, 1.8% hits;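 active means binding response below 72% of control, or above a set upper limit, though filed actives all read lower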;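 further: 100% = DMSO only wells and 0% = binding blocked by excess unlabeled MEK5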
* = called active by the depositor; . = no result given; [ ] = another dose, or the depositor's remark.

SMILES | STK33 inh | MEKK2mut PB1 HTS | GSK3A inh | MEKK3 PB1 HTS | GSK3beta inhib | MEKK2wt PB1 HTS | MEKK2wt confirm | MEKK2mut-MEK5 | MEKK3 confirm
Cc1cccc(NC(=O)/C=C/c2ccc([N+](=O)[O-])s2)c1 | -1 | 11 | 0 | 98 | -8 | 112 | . | . | .
CCOC(=O)c1ccc(NC(=S)N(CCCN2CCCC2)Cc2cccs2)cc1 | 0 | 9 | -10 | 107 | 0 | 124 | . | . | .
CC1CCC2(CC1)NC(=O)c1ccccc1O2 (stereo not given) | -2 | 16 | 2 | 103 | 0 | 103 | . | . | .
COc1ccccc1C1CC(=O)NC(C)=C1C(=O)OC(C)C (stereo not given) | -1 | -15 | 1 | 49*[inhibitor] | . | 54 | 96 | -2 | 104
NC(=O)CSc1nnc(-c2cc3ccccc3o2)n1Cc1ccccc1 | -1 | 9 | -3 | 124* | -1 | 119 | 98 | 3 | 104
CC(NS(=O)(=O)c1ccc2c(c1)C(=O)c1cc(S(=O)(=O)NC(C)C(=O)O)ccc1-2)C(=O)O (stereo not given) | -1 | 4 | -2 | 104 | 1 | 107 | . | . | .
O=c1cc(O)c2sc3nc(-c4ccccc4)cc(C(F)(F)F)c3c2[nH]1 | -2 | 0 | 0 | 8.0*[inhibitor] | 2 | 95 | 101 | 4 | 104
COc1ccc(CCNc2ccc(S(=O)(=O)N3CCCC3)cc2[N+](=O)[O-])cc1 | -1 | -1 | -3 | 142* | -2 | 107 | 103 | -2 | 101
Cc1ccc(S(=O)(=O)N2CCC(C(=O)NCCN3CCCCCC3)CC2)cc1 | 0 | 34* | 1 | 96 | 1 | 170* | 121 | 7 | 94
Cc1cc2ncn(CCC(=O)NC(C)(C)C)c2cc1C | -2 | -46 | 0 | 3.0*[inhibitor] | 4 | 4.0*[inhibitor] | 104 | 4 | 105
COc1ccc(N2CCN(C(=O)C3(S(=O)(=O)c4ccc(C)cc4)CC3)CC2)cc1 | 0 | 1 | 1 | 99 | -3 | 102 | . | . | .
Cn1cc(CN2CCCC(CO)(Cc3cccc(Cl)c3)C2)cn1 (stereo not given) | -1 | 7 | -1 | 103 | 2 | 112 | . | . | .
NS(=O)(=O)c1cccc(NC(=O)CN2CCc3ccccc32)c1 | -1 | 18 | -4 | 98 | -2 | 21*[inhibitor] | 84 | -18 | 90
Cn1c(SCC(=O)N2c3ccccc3Sc3ccccc32)nc2ccccc21 | -1 | -1 | -2 | 102 | -20 | 96 | . | . | .
Nc1nc(NCCOCCO)nc(N2CCCCCC2)c1[N+](=O)[O-] | -2 | 3 | 38 | 105 | -7 | 106 | . | . | .
CC(C)(C)c1cc(NCCCn2ccnc2)n2ncc(-c3ccc(Cl)cc3)c2n1 | 1 | 37* | 1 | 98 | 1 | 157* | 158 | 37 | 113
CC(=O)c1ccc(N2CCN(C(=O)C3CCCN(S(=O)(=O)c4c(C)[nH]c(=O)[nH]c4=O)C3)CC2)cc1 (stereo not given) | -1 | -1 | -1 | 106 | -2 | 100 | . | . | .
CCOc1nc(N(C)C)nc(-n2nnc(C(C)=O)c2C)n1 | 0 | 7 | 0 | 108 | 4 | 117 | . | . | .
CS(=O)(=O)c1ccc(Cl)c(NC(=O)C2CCCCN2S(=O)(=O)c2ccccc2)c1 (stereo not given) | 1 | . | -6 | . | . | . | . | . | .
CCn1ccnc1CN(C)Cc1cn(-c2ccc(C)cc2)nc1-c1cccc(C)c1 | -1 | -3 | -2 | 107 | 1 | 138* | 124 | 11 | 103
NNC(=O)[C@H]1C[C@@H]1c1ccccc1 | -1 | 0 | 0 | 152* | 2 | 111 | 93 | -9 | 89
O=C(Nc1ccnn1C1CCN(Cc2ccc(Cl)cc2)CC1)C1CCCC1 | -3 | 5 | 0 | 102 | 0 | 114 | . | . | .
O=C(N/N=C/c1c(O)n(-c2ccc(Cl)cn2)c(=O)c2ccccc12)c1ccncc1 | -4 | 0 | 1 | 135* | 0 | 107 | 100 | 1 | 104
O=S1(=O)CC(O)C(Nc2ccc(Cl)cc2)C1 (stereo not given) | 0 | -4 | 0 | 49*[inhibitor] | 0 | 67 | 96 | -9 | 97
C=CCn1c(SCC(=O)c2c(N)n(C)c(=O)n(C)c2=O)nnc1-c1ccncc1 | -1 | -3 | -3 | 105 | -3 | 101 | . | . | .
SMILES | STK33 inh | MEKK2mut PB1 HTS | GSK3A inh | MEKK3 PB1 HTS | GSK3beta inhib | MEKK2wt PB1 HTS | MEKK2wt confirm | MEKK2mut-MEK5 | MEKK3 confirm
O=C(COc1ccc2c3c(c(=O)oc2c1)CCC3)Nc1ccccn1 | 0 | 0 | -1 | 102 | . | 97 | . | . | .
COc1cccc(Nc2ccc(Nc3cccc(OC)c3)nn2)c1 | -1 | 76* | -5 | 113 | -1 | 172* | 108 | 2 | 103
Cc1ccc(CCN2CC(C(=O)NCCCN3CCC(C)CC3)CC2=O)cc1 (stereo not given) | 1 | -2 | 4 | 94 | -1 | 100 | . | . | .
NCCCC[C@@H]1NC(=O)c2cc([N+](=O)[O-])cc(F)c2NCCCC[C@@H](C(N)=O)NC(=O)CNC1=O | 0 | 12 | 2 | 113 | 0 | 135* | 104 | 2 | 103
Cc1ccc(NC(=O)CCNC(=O)Cn2ccc3ccccc3c2=O)cc1F | 0 | -3 | 0 | 101 | 3 | 98 | . | . | .
CCOc1ccc(S(=O)(=O)n2ccnc2C)cc1 | -2 | 6 | -3 | 100 | -1 | 107 | . | . | .
CCN(Cc1ccccc1)C(=O)c1ccc(CS(=O)c2ccccc2C)o1 (stereo not given) | -1 | 4 | 2 | 103 | 1 | 106 | . | . | .
O=C(Nc1nc2ccsc2c(=O)s1)C1CCC1 | 0 | 32 | -1 | 129* | 0 | 116 | 99 | 0 | 102
FC(F)(F)c1cc(-c2ccco2)nc(NCc2cccnc2)n1 | 0 | . | 1 | . | -4 | . | . | . | .
Cc1cccc(NC(=O)NCCN2CCN(c3ccccc3)CC2)c1C | 1 | 5 | -2 | 104 | -3 | 103 | . | . | .
COc1ccccc1N1CCN(CCCNC(=O)Nc2ccccc2C)CC1 | 0 | 29* | -2 | 110 | -2 | 119 | 115 | -1 | 106
CC1CCCN(c2nc3c(c(=O)n(C)c(=O)n3C)n2CCSc2nc3ccccc3o2)C1 (stereo not given) | -1 | 0 | -3 | 101 | -2 | 101 | . | . | .
